Measured values pooled from the literature.
Compare with care: the assays were run in different laboratories.
Target: Protein-tyrosine kinase 2-beta (PTK2B, Homo sapiens, UniProt Q14289)

Compound | effect on | action | method | concentration | quantity | value
Cc1[nH]c(/C=C2\C(=O)Nc3ccc(F)cc32)c(C)c1C(=O)N[C@H]1CCN(C(=O)N(C)C)C1 | enzyme activity | inhibitor | – | 1 µM | remaining activity | 75%
CCN(CC)c1ccc(C2=NNC(=O)CC2C)cc1[N+](=O)[O-] (stereo not shown) | enzyme activity | inhibitor | – | 10 µM | remaining activity | 97%
Nc1c(C(=O)NCc2ccc(C(=O)NCCCC3CCCCC3)cc2)cnn1-c1ccccc1 | cell-free assay | – | competition with immobilised ligand | 0.1 µM | remaining binding | 99%
O=C1Nc2ccc(Cl)cc2C1=Cc1cc(Cl)c(O)c(Cl)c1 | cell-free assay | – | – | 0.5 µM | remaining signal | 96.7%
Cc1ccc(Nc2nccc(N(C)c3ccc4c(C)n(C)nc4c3)n2)cc1S(N)(=O)=O | enzyme activity | inhibitor | – | 0.3 µM | inhibition | 6%
COc1cc2ncnc(Nc3ccc(Oc4ccccc4)c(C)c3C)c2cc1OC | enzyme activity | inhibitor | – | 1 µM | inhibition | 1%
CCN(CC)CCNC(=O)c1c(C)[nH]c(/C=C2\C(=O)Nc3ccc(F)cc32)c1C | enzyme activity | inhibitor | – | 10 µM | inhibition | 97%
Nc1ncnc2occ(-c3ccc(NC(=O)Nc4cc(C(F)(F)F)ccc4F)cc3)c12 | cell-free assay | inhibitor | – | 20 µM | remaining signal | 2.8%
CCS(=O)(=O)c1cc2cc(C[C@](O)(CC(C)(C)c3ccc(F)cc3C(N)=O)C(F)(F)F)[nH]c2cn1 | cell-free assay | – | competition with immobilised ligand | 1 µM | remaining binding | 100%
COc1cc(Cl)c(C(=O)N[C@@H](CN[C@H]2CC[C@@H](N)CC2)Cc2ccc(C#N)cc2)cc1-c1ccc(CN[C@H](C)c2ccc(C)cc2)o1 | enzyme activity | inhibitor | – | 1 µM | remaining activity | 101%
O=C1NC(=O)c2cc(Nc3ccc(F)cc3)c(Nc3ccc(F)cc3)cc21 | cell-free assay | – | – | 0.5 µM | remaining signal | 111%
Cc1c(NC(=O)c2cc(C(N)=O)nc3cc(F)ccc23)c(C(F)(F)F)nn1Cc1ccc(C(C)(C)C)cc1 | cell-free assay | – | competition with immobilised ligand | 1 µM | remaining binding | 92%
Nc1nc(Nc2ccc(S(N)(=O)=O)cc2)nn1C(=O)c1c(F)cccc1F | cell-free assay | – | – | 0.5 µM | remaining signal | 79.7%
Cc1nc(C2CCN(C(=O)c3ccc(OC(F)(F)F)cc3N)CC2)c2ncc(N3CCN(C)CC3)cc2n1 | cell-free assay | – | competition with immobilised ligand | 1 µM | remaining binding | 100%
O=C(Nc1cnn(-c2csc(C(=O)NC3COC3)c2)c1)Nc1c(F)cccc1Cl | enzyme activity | inhibitor | – | 5 µM | remaining activity | 91%
CN(c1ccnc(CNc2nc(Nc3ccc4c(c3)CC(=O)N4)ncc2C(F)(F)F)n1)S(C)(=O)=O | cell-free assay | – | competition with immobilised ligand | 1 µM | remaining binding | 59%
CC(C)(C)c1nc(-c2cccc(NS(=O)(=O)c3c(F)cccc3F)c2F)c(-c2ccnc(N)n2)s1 | enzyme activity | inhibitor | radiometric | 1 µM | remaining activity | 109%
CCCCN(CCCC)C(=O)CN1C[C@H](c2cc(OC)c3c(c2)OCO3)[C@@H](C(=O)O)[C@@H]1CC(C)(C)CCC | cell-free assay | – | competition with immobilised ligand | 1 µM | remaining binding | 100%
CCN(CC)CCNC(=O)c1c(C)[nH]c(/C=C2\C(=O)Nc3ccc(F)cc32)c1C | enzyme activity | inhibitor | – | 1 µM | remaining activity | 30%
